ChEMBL document CHEMBL1144656, “Synthesis and biological evaluation of nitric oxide-releasing derivatives of oleanolic acid as inhibitors of HepG2 cell apoptosis” (2007)
The source made the active and inactive calls. The rule behind the calls is not given here.

Legend:
[1] = tested on: Rattus norvegicus; test: Inhibition of CCl4-induced liver damage in rat at 128 mg/kg, po; assay type: functional, organism-based; parameters: dose 128 mg/kg
[2] = tested on: HepG2; test: Inhibition of anti-Fas induced apoptosis in human HepG2 cells at 0.1 nM by LDH assay; assay type: functional, cell-based
Procedure, shortened: (§1)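 HepG2 cells, 10^4/well in triplicate, in phenol-red-free DMEM with 4% FCS and 2 µg/ml cycloheximide. Apoptosis induced with anti-Fas (CH-11 at 50 ng/ml or DX2 at 1.5 µg/ml) with or without test agent, 18 h at 37 °C, 5% CO2. Supernatant LDH activity read at O.D. 490/650. Untreated cells and 1% Triton X-100 served as 0% and 100% cytotoxicity references for % protection. Means of three independent experiments.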

[3] = tested on: Rattus norvegicus; test: Inhibition of CCl4-induced hepatic fibrosis in rat at 128 mg/kg, po; assay type: functional, organism-based; parameters: dose 128 mg/kg
[4] = Production of nitric oxide by in vitro Griess assay; assay type: functional
Procedure, shortened: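 NO release estimated as nitrite by Griess reaction in vitro: chromophore formed for 10 min at 30 °C, absorbance at 540 nm, reported as ng/ml.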

[5] = organism: Homo sapiens; test: Protective effect on anti-Fas induced apoptosis in human Hep3b p53-/- cells 0.1 nM by LDH assay; assay type: functional, cell-based
[6] = tested on: HepG2; test: Inhibition of anti-Fas induced apoptosis in human HepG2 cells at 1 nM by LDH assay; assay type: functional, cell-based; procedure, shortened: as §1
[7] = organism: Homo sapiens; test: Protective effect on anti-Fas induced apoptosis in human Hep3b p53-/- cells 1 nM by LDH assay; assay type: functional, cell-based
[8] = tested on: HepG2; test: Protective effect on anti-Fas induced apoptosis in human HepG2 cells by LDH assay; assay type: functional; procedure, shortened: as §1
[9] = organism: Homo sapiens; test: Protective effect on anti-Fas induced apoptosis in human Hep3b p53-/- cells 0.1 uM by LDH assay; assay type: functional, cell-based
[10] = organism: Homo sapiens; test: Protective effect on anti-Fas induced apoptosis in human Hep3b p53-/- cells 10 nM by LDH assay; assay type: functional, cell-based
[11] = tested on: HepG2; test: Inhibition of anti-Fas induced apoptosis in human HepG2 cells at 10 nM by LDH assay; assay type: functional, cell-based; procedure, shortened: as §1
[12] = tested on: HepG2; test: Inhibition of anti-Fas induced apoptosis in human HepG2 cells at 0.1 uM by LDH assay; assay type: functional, cell-based; procedure, shortened: as §1

Q: With `COc1cc(/C=C/C(=O)OCCCO[N+](=O)[O-])ccc1OC(=O)[C@]12CCC(C)(C)C[C@H]1C1=CC[C@@H]3[C@@]4(C)CC[C@H](OC(=O)C(F)(F)F)C(C)(C)[C@@H]4CC[C@@]3(C)[C@]1(C)CC2` as the compound, how does the Activity [1] read?
A: Active

Q: And the Activity [2]?
A: Active

Q: And the Activity [3]?
A: Active

Q: What about the Activity [4] of the same compound?
A: 12 ng/mL

Q: And the Activity [5]?
A: Active

Q: For `COc1cc(C(=O)OCCCCO[N+](=O)[O-])ccc1OC(=O)[C@]12CCC(C)(C)C[C@H]1C1=CC[C@@H]3[C@@]4(C)CC[C@H](OC(=O)C(F)(F)F)C(C)(C)[C@@H]4CC[C@@]3(C)[C@]1(C)CC2`, which Activity [4] is on record?
A: 28 ng/mL

Q: Which Activity [6] does the source give for `COc1cc(/C=C/C(=O)OCCCCO[N+](=O)[O-])ccc1OC(=O)[C@]12CCC(C)(C)C[C@H]1C1=CC[C@@H]3[C@@]4(C)CC[C@H](OC(=O)C(F)(F)F)C(C)(C)[C@@H]4CC[C@@]3(C)[C@]1(C)CC2` here?
A: Active

Q: And the Activity [7]?
A: Active

Q: And the Activity [4]?
A: 12 ng/mL

Q: For `COc1cc(/C=C/C(=O)OCCCCO[N+](=O)[O-])ccc1OC(=O)CC[C@@H](C)[C@H]1CC[C@H]2[C@H]3C(CC[C@]12C)[C@@]1(C)CC[C@@H](O)C[C@H]1C[C@@H]3O` (stereo partly drawn), which Activity [8] is on record?
A: 33.4%

Q: Which Activity [9] does the source give for `CC1(C)CC[C@]2(C(=O)Oc3ccc(/C=C/C(=O)OCCCCO[N+](=O)[O-])cc3)CC[C@]3(C)C(=CC[C@@H]4[C@@]5(C)CC[C@H](OC(=O)C(F)(F)F)C(C)(C)[C@@H]5CC[C@]43C)[C@@H]2C1` here?
A: Active

Q: What about the Activity [4] of the same compound?
A: 20 ng/mL

Q: Which Activity [10] does the source give for `CC1(C)CC[C@]2(C(=O)Oc3ccc(/C=C/C(=O)OCCCO[N+](=O)[O-])cc3)CC[C@]3(C)C(=CC[C@@H]4[C@@]5(C)CC[C@H](OC(=O)C(F)(F)F)C(C)(C)[C@@H]5CC[C@]43C)[C@@H]2C1` here?
A: Active

Q: And the Activity [11]?
A: Active

Q: And the Activity [4]?
A: 18 ng/mL

Q: Which Activity [12] does the source give for `COc1cc(/C=C/C(=O)OCCCCCCO[N+](=O)[O-])ccc1OC(=O)[C@]12CCC(C)(C)C[C@H]1C1=CC[C@@H]3[C@@]4(C)CC[C@H](OC(=O)C(F)(F)F)C(C)(C)[C@@H]4CC[C@@]3(C)[C@]1(C)CC2` here?
A: Active

Q: What about the Activity [9] of the same compound?
A: Active

Q: And the Activity [4]?
A: 21 ng/mL
